Converted amounts (≈) assume the structure as drawn.
How the values were obtained:
Tritrichomonas suis = experiment: In vitro anti-trichomonal activity against Trichomonas foetus-Ortho strain-2.; format: functional; conditions: read-out: ED50 (the source's name)
Summary of the method: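 Trichomonas foetus Ortho strain 2 was grown in Diamond's medium with gentamycin (24 μg/mL) and 10% calf serum. 2×10^6 trichomonads were added to 1.8 mL medium. Compound was given in water or Me₂SO (final ≤1%, with solvent controls) over a range bracketing the EC₅₀. Motile survivors were counted after 24 h at 37 °C. The value is the mean of two or three determinations.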

[1] = Safety index.; format: toxicity; conditions: read-out: Safety index
Summary of the method: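 Index derived as [(ED₅₀ of reference × mutagenicity of reference)]/(ED₅₀ × mutagenicity), using the antitrichomonal ED₅₀ and the TA100 mutagenicity (relative to reference) measured here.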

[2] = test system: Salmonella typhimurium TA100; experiment: The Mutagenicity in Salmonella typhimurium TA100 relative to Ronidazole.
[3] = test system: Salmonella typhimurium TA100; experiment: The Mutagenicity was determined in Salmonella typhimurium TA100 relative to compound 20; ND means not detectable

SMILES | EC50 (Tritrichomonas suis) | selectivity ratio [1] | Mutagenicity [2] | Mutagenicity [3]
Cn1c([N+](=O)[O-])cnc1CCO |  |  | 19% | 
COc1cc(C(=O)OCCn2c([N+](=O)[O-])cnc2C)cc(OC)c1OC | 1.35 µg/mL (≈ 3.7 µM) | 2.5 | 12% | 
Cn1c(CO)nc(CCO)c1[N+](=O)[O-] | 20 µg/mL (≈ 99.4 µM) | 2 | 1% | 
Cc1nc(CCO)n(C)c1[N+](=O)[O-] |  |  | 0.8% | 
Cn1c([N+](=O)[O-])cnc1CO | 1.6 µg/mL (≈ 10.2 µM) | 1.6 | 16% | 
Cc1nc(-c2ccc(F)cc2)n(C)c1[N+](=O)[O-] | 10 µg/mL (≈ 42.5 µM) | 0.27 | 15% | 
Cc1nc(Br)c([N+](=O)[O-])n1C | 0.75 µg/mL (≈ 3.41 µM) | 0.65 | 8% | 
Cc1ncc([N+](=O)[O-])n1C [DIMETRIDAZOLE] | 0.3 µg/mL (≈ 2.13 µM) | 8.9 | 15% | 
Cc1nc(C)n(C)c1[N+](=O)[O-] | 32 µg/mL (≈ 206 µM) | 3.1 | 0.4% | 
Cc1nc(CCO)c([N+](=O)[O-])n1C | 2 µg/mL (≈ 10.8 µM) | 71 | 0.28% | 

Further lines, with some results ahead:

EC50 (Tritrichomonas suis) | SMILES | selectivity ratio [1] | Mutagenicity [2] | Mutagenicity [3]
7.7 µg/mL (≈ 29 µM) | Cn1c(-c2ccc(F)cc2)nc(CCO)c1[N+](=O)[O-] | 0.65 | 8% | 
1 µg/mL (≈ 4.67 µM) | Cc1nc(COC(N)=O)n(C)c1[N+](=O)[O-] | 20 | 2% | 
3.9 µg/mL (≈ 7.37 µM) | CC(=O)Oc1cc(C(=O)OCCn2c([N+](=O)[O-])cnc2-c2ccc(F)cc2)cc(OC(C)=O)c1OC(C)=O | 0.6 | 17% | 
0.4 µg/mL (≈ 2.34 µM) | Cc1ncc([N+](=O)[O-])n1CCO [METRONIDAZOLE] |  |  | 
3.6 µg/mL (≈ 24.8 µM) | Cn1cnc(F)c1[N+](=O)[O-] | 0.7 | 16% | 
0.25 µg/mL (≈ 1.13 µM) | Cn1c([N+](=O)[O-])cnc1-c1ccc(F)cc1 | 0.53 | 300% | 
0.4 µg/mL (≈ 2 µM) | Cn1c([N+](=O)[O-])cnc1COC(N)=O [RONIDAZOLE] | 1 | 100% | 
6.6 µg/mL (≈ 14.7 µM) | CC(=O)Oc1cc(C(=O)OCCn2c([N+](=O)[O-])cnc2C)cc(OC(C)=O)c1OC(C)=O | 26 | 0.23% | 
2.35 µg/mL (≈ 5.4 µM) | CC(=O)Oc1cc(C(=O)OCc2ncc([N+](=O)[O-])n2C)cc(OC(C)=O)c1OC(C)=O | 0.6 | 26% | 
2.8 µg/mL (≈ 12.3 µM) | CC(=O)OCCc1nc(C)n(C)c1[N+](=O)[O-] | 14 | 1% | 
21.5 µg/mL (≈ 116 µM) | Cc1nc(C)n(CCO)c1[N+](=O)[O-] | 6.2 | 0.3% | 
14.5 µg/mL (≈ 91.1 µM) | Cc1nc(F)c([N+](=O)[O-])n1C |  |  | Not detectable
11 µg/mL (≈ 40.8 µM) | Cc1nc(CCOC(=O)C(C)(C)C)c([N+](=O)[O-])n1C | 1.4 | 2.6% | 

From ChEMBL document CHEMBL1123661, “Structural alterations that differentially affect the mutagenic and antitrichomonal activities of 5-nitroimidazoles” (J Med Chem, 1987)
